A selection: hits, their analogues and other compounds. The true share with any hit is near 3.5%.
STAT1 activator – increases IFN-gamma driven STAT1 reporter signal; NIH 3T3 STAT1-luciferase reporter, luminescence; 100% = IFN-gamma alone, no compound; activation (% of control), % at 5.5 µM; actives 2.6% (n = 200,000);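 active means activation above the screen-wide mean activation plus 3 SD, cut at about 130% in these data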
NF-kB expr up – NF-kB expression increase, human neuronal cells; NF-kB reporter expression; active compounds read high; fold change at 12.5 µM; actives 1.6% (n = 190,000); AID 1239; in the data active means fold change above about 3.3
FLuc inh counter – Photinus pyralis luciferase inhibition counter-screen; ATPLite firefly luciferase biochemical luminescence, 10 min; inhibition, % at 10 µM; actives 1.5% (n = 200,000);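 active means inhibition above about 50% when tested at 10 µM, limit read from the data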
Target sequence (P08659 whole entry, looked up): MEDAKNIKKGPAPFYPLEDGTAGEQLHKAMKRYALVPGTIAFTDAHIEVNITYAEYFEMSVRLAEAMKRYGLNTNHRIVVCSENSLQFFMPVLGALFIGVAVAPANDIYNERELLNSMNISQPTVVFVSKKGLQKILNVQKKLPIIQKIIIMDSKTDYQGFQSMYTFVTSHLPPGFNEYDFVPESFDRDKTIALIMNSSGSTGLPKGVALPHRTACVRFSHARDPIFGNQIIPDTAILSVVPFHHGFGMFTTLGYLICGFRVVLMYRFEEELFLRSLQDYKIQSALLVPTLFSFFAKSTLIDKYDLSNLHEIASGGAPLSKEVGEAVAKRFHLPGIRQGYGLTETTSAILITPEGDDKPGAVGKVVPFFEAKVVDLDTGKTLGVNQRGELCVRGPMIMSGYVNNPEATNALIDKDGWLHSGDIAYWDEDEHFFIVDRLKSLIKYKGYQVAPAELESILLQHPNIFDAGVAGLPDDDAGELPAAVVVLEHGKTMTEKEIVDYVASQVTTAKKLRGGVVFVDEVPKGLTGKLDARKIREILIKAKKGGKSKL
FLuc act counter – affects firefly luciferase, flagging false hits in luciferase stimulation screens | P08659 | ATPlite luciferase biochemical, luminescence, 10 min; 0 = ATP-free wells, 1 = DMSO control | activation factor at 10 µM | 200,000 tested, under 10 active;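 active means luciferase activation factor, scaled between plate controls, of at least 2 with compound at 10 µM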
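Material: Luciferase/luciferin reagent mix; Doses: test compounds dosed from 2 mM stocks in 100% DMSO; Schedule: 10 min incubation after luciferase reagent addition, room temperature; Measured by: luminescence from luciferase reaction; Read-out: luminescence gain marking luciferase activators.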
Pf gamet viab – P. falciparum stage V gametocyte viability inhibition | P. falciparum stage V gametocytes, ATP luminescence, 24 h | actives 0.065% (n = 150,000) | inhibition, % at 10.9 µM;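 active means inhibition above the mean plus 3 SD of compounds within the control limits, set per campaign, cut at about 38% in these data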
APP 5'UTR act – activates APP 5'UTR luciferase reporter; SH-SY5Y APP 5'UTR luciferase reporter, luminescence; zero percent = DMSO vehicle wells; activation, % at 2 µM; actives 1% (n = 190,000); AID 1276;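 active means activation above a set limit, based on mean plus 3 SD of controls, cut at about 140% in these data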
Large screens that a line does not name were inactive.

Cc1cccc(Cc2nnc(CCC(=O)N(C)C3CCOC3)o2)c1 (centres undefined)	none
Cc1cc(C(=O)NCC(C)C)c2ccccc2n1	FLuc inh counter 60 (no result: Pf gamet viab)
CCC(=O)N(CC)c1nc(-c2ccc(OC)cc2)cs1	STAT1 activator 142.9 (no result: Pf gamet viab)
O=C(Nc1cnc2ccccc2c1)c1cccnc1	STAT1 activator 134, NF-kB expr up 3.6 (no result: Pf gamet viab)
O=C(/C(C=Nc1cc2c(oc1=O)CCCC2=O)=C(\O)c1ccccc1)c1ccccc1	STAT1 activator 149
CCOC(=O)c1sc(NC(=O)C2CCCO2)c(C(=O)OC)c1C (centres undefined)	none (no result: NF-kB expr up, FLuc inh counter, FLuc act counter, Pf gamet viab)
O=C(O)CC1CCCC(c2ccccc2)C1=O (centres undefined)	none
O=C(c1ccc(F)cc1)C1CCN(C(=O)c2c(F)cccc2F)CC1	none (no result: STAT1 activator, NF-kB expr up, FLuc inh counter, FLuc act counter, APP 5'UTR act)
O=C(Nc1ccc(Oc2ccccc2)cc1)C1CCCN(c2ncccn2)C1 (centres undefined)	none
CN(c1ccccc1)S(=O)(=O)c1cccc(NC(=O)c2cc3ccccc3oc2=O)c1	none (no result: STAT1 activator, NF-kB expr up, FLuc inh counter, FLuc act counter, APP 5'UTR act)
CCOC(=O)C1(CCOc2ccccc2)CCN(Cc2ccc(-n3cccn3)cc2)CC1	NF-kB expr up 3.9
COC(=O)C1=C(C)N(c2ccc(OC)cc2)C(C)=C(C(=O)OC)C1c1ccccc1	none (no result: STAT1 activator, NF-kB expr up, FLuc inh counter, FLuc act counter, APP 5'UTR act)
CN(C)c1ccsc1C(=O)NNS(=O)(=O)c1ccc(Cl)cc1	none (no result: STAT1 activator, NF-kB expr up, FLuc inh counter, FLuc act counter, APP 5'UTR act)
C/C=C/c1ccc(OCCOc2cc(C=O)ccc2OC)c(OC)c1	STAT1 activator 131.0
CCOc1cccc(/C=C(\C#N)C(=O)NC2CC2)c1	none (no result: STAT1 activator, NF-kB expr up, FLuc inh counter, FLuc act counter, APP 5'UTR act)
O=C(NCCCN1CCc2ccccc2C1)Nc1ccc(Cl)cc1	none
COc1ccc(C)cc1NC(=O)CN1C(=O)COc2ccc(C)cc21	none (no result: STAT1 activator, NF-kB expr up, FLuc inh counter, FLuc act counter, APP 5'UTR act)
N/C(=N\NC(=O)c1ccc(F)cc1)c1cc2ccccc2oc1=O	none
O=C1c2cccc3cccc(c23)C(=O)N1c1nncs1	none (no result: Pf gamet viab)
CCC(=O)NC(c1cc(Cl)c2cccnc2c1O)C(C)C (centres undefined)	none (no result: STAT1 activator, NF-kB expr up, FLuc inh counter, FLuc act counter, APP 5'UTR act)
CCc1ccc(C2C(C#N)=C(N)C(C#N)(C#N)C3=CCC(C(C)(C)C)CC32)cc1 (centres undefined)	none (no result: Pf gamet viab)
C/C(CC(=O)NCc1ccco1)=N\NC(=O)CC#N	none
COc1ccc(CCN(C)CCCN2CC(c3ccccc3)CC2=O)cc1OC (centres undefined)	Pf gamet viab 42
COc1ccc(-c2cc(CC3(C(=O)O)CCN(C(=O)OC(C)(C)C)CC3)on2)c(OC)c1	none (no result: STAT1 activator, NF-kB expr up, FLuc inh counter, FLuc act counter, APP 5'UTR act)
CN(C)C=NC(=O)c1cc(C(=O)c2ccc(C(C)(C)C)cc2)c[nH]1	STAT1 activator 141, APP 5'UTR act 171
Cc1ccc(-c2nc3n(n2)Cc2ccccc2-3)cc1	NF-kB expr up 4.2, FLuc inh counter 92, APP 5'UTR act 197 (no result: Pf gamet viab)
CCOC(=O)c1c(C)c(C(=O)Nc2ccc(F)cc2)c(C)n1C	none
CCc1ccc2oc(-c3cccc(N)c3)nc2c1	NF-kB expr up 3.9, FLuc inh counter 86
O=C1/C(=C\Nc2ccc(OC(F)(F)F)cc2)CCN1c1ncccn1	STAT1 activator 131 (no result: APP 5'UTR act)
COc1cccc(-c2nc(=S)c3c(n2Cc2ccco2)CCCC3)c1	none (no result: Pf gamet viab)
CN(C)c1ccc(/C=N/NC(=S)NCc2ccco2)cc1	none
CC(=O)c1cnn(-c2nc3c(C)cccc3s2)c1C	NF-kB expr up 3.9 (no result: Pf gamet viab)
Cc1cc(NC(=O)CSc2nc3c(cc2C#N)CCCC3)no1	STAT1 activator 138, APP 5'UTR act 207 (no result: Pf gamet viab)
Cc1c(C(=O)Nc2nc3ccccc3[nH]2)oc2ccccc12	STAT1 activator 162, NF-kB expr up 8.1, FLuc inh counter 53, APP 5'UTR act 182
Cc1cc(C(=O)CSc2nnc(N)s2)c(C)n1Cc1ccco1	NF-kB expr up 4.1, FLuc inh counter 80, APP 5'UTR act 235
Fc1ccc(-c2nc3n(n2)Cc2ccccc2-3)cc1	NF-kB expr up 6.7, FLuc inh counter 75, APP 5'UTR act 173
Cc1cccc(N=Nc2c(C)[nH]n(C(N)=S)c2=O)c1C	STAT1 activator 131
Cc1nc2c(ccc3nc(NC(=O)C4CC4)sc32)s1	STAT1 activator 156, NF-kB expr up 4.7
COc1cc(/C=N/Nc2nc(C)nc3c2cnn3-c2ccccc2)ccc1O	none
CCOC(=O)Cc1csc(NC(=O)c2cc3ccccc3o2)n1	none
COc1cc(-n2nnnc2SC)c(OC)cc1Cl	NF-kB expr up 3.6 (no result: Pf gamet viab)
O=C(NN1CCCCC1)c1cccc(COc2ccc(Cl)cc2)c1	STAT1 activator 130
